Entries after “also recorded” stand apart in the source; their conditions may differ. Each block holds one molecule with its values, some of them ahead of it.
Legend:
procaspase-3 [1] = target: T1, procaspase-3 (Homo sapiens, UniProt P42574); assay: procaspase-3 autoproteolytic activation, fluorogenic Ac-DEVD-AFC activity assay; format: biochemical
T1 sequence (P42574 1-277): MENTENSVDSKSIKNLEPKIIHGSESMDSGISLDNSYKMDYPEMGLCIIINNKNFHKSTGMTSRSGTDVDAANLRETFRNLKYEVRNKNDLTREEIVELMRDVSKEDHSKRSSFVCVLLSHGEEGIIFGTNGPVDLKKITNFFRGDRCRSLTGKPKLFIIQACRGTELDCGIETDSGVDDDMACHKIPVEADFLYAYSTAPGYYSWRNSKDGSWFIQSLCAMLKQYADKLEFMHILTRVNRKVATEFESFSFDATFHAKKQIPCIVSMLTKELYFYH

procaspase-3 [2] = target: T1, procaspase-3; details: caused through chelation of inhibitory zinc ion in some assay buffers; cited from earlier work
procaspase-6 [3] = target: T2, procaspase-6 (Homo sapiens, UniProt P55212); assay: procaspase-6 activation, fluorogenic Ac-VEID-AFC activity assay; format: biochemical
T2 sequence (P55212 1-293): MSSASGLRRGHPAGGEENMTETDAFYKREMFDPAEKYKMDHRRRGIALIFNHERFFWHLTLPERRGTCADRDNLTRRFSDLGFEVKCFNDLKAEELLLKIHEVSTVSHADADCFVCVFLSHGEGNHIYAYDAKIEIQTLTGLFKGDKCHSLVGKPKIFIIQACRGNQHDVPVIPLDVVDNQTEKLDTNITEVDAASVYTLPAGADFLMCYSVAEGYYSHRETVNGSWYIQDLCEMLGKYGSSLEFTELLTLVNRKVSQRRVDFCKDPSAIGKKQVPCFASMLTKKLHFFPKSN

procaspase-7 = procaspase-7 activation, fluorogenic Ac-DEVD-AFC activity assay; format: biochemical; details: procaspase-7 100 nM; 1 nM granzyme B, 25 μM 1541 or 100 μM PAC-1
Procedure, shortened: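 Procaspase-7 (100 nM) was incubated at 37 °C with 1 nM granzyme B, DMSO, 100 μM reference procaspase activator or 25 μM test compound. Activity was sampled every 20 minutes by adding fluorogenic substrate Ac-DEVD-AFC.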

[4] = tested on: procaspase-3 mutants (S198A, T199A and S205A); assay: activation of procaspase-3 alanine mutants; format: biochemical; details: 5 hours, 25 μM 1541 or 1 nM granzyme B, 37 °C
Procedure, shortened: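 Wild-type procaspase-3 and active-site alanine mutants (S198A, T199A, S205A), chosen by alanine scanning near the active site, were incubated 5 h at 37 °C with 25 μM test compound, 1 nM granzyme B or DMSO. Activation was sampled by kinetic assays started with fluorogenic substrate Ac-DEVD-AFC.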

C163A procaspase-3 = assay: cleavage of inactive C163A procaspase-3 by granzyme B; format: biochemical; details: C163A 250 nM, granzyme B 0.5 nM, alone or with 1541 25 μM
procaspase-6 [5] = target: T2, procaspase-6; details: cited from earlier work
BT549 cells [6] = assay: time course of cell viability in BT549 cells; format: cell-based; details: 25 μM 1541, 1541C, 1541D; 1 μM STS; 100 μM etoposide; 1541 and STS after 4 hours
Procedure, shortened: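 p53-deficient BT549 breast cancer cells (2,000) were exposed to 25 μM test compound or either of two analogs, 1 μM staurosporine, 100 μM etoposide or DMSO (final 0.5%). Cell viability was assayed at 2, 4, 6, 8, 12 and 24 h.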

BT549 cells [7] = assay: protection against 1541-induced apoptosis with caspase inhibitors in BT549 cells; format: cell-based; details: preincubation with inhibitor 0.78 to 100 μM, then 25 μM 1541, 24 hours
Procedure, shortened: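 BT549 cells (2,500) were preincubated overnight with Biotin-DEVD-FMK (caspase-3/-7 inhibitor) or Biotin-VAD-FMK (pan-caspase inhibitor) at 0.78 to 100 μM. Cells were then switched to fresh medium containing 25 μM test compound plus the same inhibitor concentration. Viability was assayed after 24 h at 37 °C.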

BT549 cells [8] = assay: cytochrome C release in cytoplasmic extracts of BT549 cells; format: cell-based; details: 25 μM 1541, 1 μM STS, harvested every 3 hours
[9] = tested on: Bak−/−/Bax−/− double knockout (DKO MEFs); assay: histone ELISA apoptosis assay in Bak−/−/Bax−/− DKO MEFs; format: cell-based, murine; details: 1 μM STS, 25 μM 1541, 12 hours
Procedure, shortened: (§1)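 Wild-type and Bak−/−/Bax−/− double-knockout murine embryonic fibroblasts (5,000 cells) were treated at 37 °C with 1 μM staurosporine, 25 μM test compound or DMSO (final 0.5%). Apoptosis was measured after 12 h by histone sandwich ELISA on lysates, which detects histone solubilisation from DNA fragmentation.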

BT549 cells [10] = assay: time course of DEVDase activity in BT549 cells; format: cell-based; details: 25 μM 1541, 1 μM STS
Procedure, shortened: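 p53-deficient BT549 breast cancer cells (2,000) were treated with 25 μM test compound or analogs, 1 μM staurosporine, 100 μM etoposide or DMSO (final 0.5%). Executioner caspase (DEVDase) activity was measured at 2, 4, 6, 8, 12 and 24 h.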

[11] = tested on: wild type murine embryonic fibroblasts (MEF); assay: histone ELISA apoptosis assay in wild type MEFs; format: cell-based; details: 1 μM STS, 25 μM 1541, 12 hours
Procedure, shortened: as §1

[12] = tested on: caspase-8 deficient Jurkat cells (I9.2); assay: cell viability of caspase-8 deficient; format: cell-based, human; details: 25 μM 1541, 1 μM STS, 100 ng/ml FasL
Procedure, shortened: (§2)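 Wild-type (A3) and caspase-8-deficient (I9.2) human Jurkat cells (100,000 cells) were exposed to 25 μM test compound, 1 μM staurosporine or 100 ng/ml FasL. Cell viability was assayed every 2 hours.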

[13] = tested on: wild type (A3) Jurkat cells; assay: cell viability of wild type; format: cell-based, human; details: 25 μM 1541, 1 μM STS, 100 ng/ml FasL
Procedure, shortened: as §2

Molecule: C=CCc1cccc(/C=N/NC(=O)CN2CCN(Cc3ccccc3)CC2)c1O [PAC-1]
- activation of procaspase-3 (in words) (procaspase-3 [1]): no detectable increase in activity or self-proteolysis
- activation of procaspase-3 seen for PAC-1 (procaspase-3 [2]): ~ 2 fold
- activation of procaspase-6 (in words) (procaspase-6 [3]): no detectable increase in activity or self-proteolysis
- activation of procaspase-7 (in words) (procaspase-7): no detectable increase in activity or self-proteolysis

- cleavage of C163A procaspase-3 after 30 minutes (C163A procaspase-3): ~ 10%
- cleavage of C163A procaspase-3 after 60 minutes (C163A procaspase-3): 20%
- time to full activation of the zymogen (procaspase-3 [1]; 1 nM granzyme B, procaspase-3 100 nM): ≤ 90 min
- activation of procaspase-7 (in words) (procaspase-7): robustly activated and fully processed
Molecule: granzyme B: a natural proteolytic activator of procaspase-3
- activation of S198A, T199A and S205A procaspase-3 (in words) [4]: efficiently activated; also recorded: wild type activity
- activation of procaspase-6 by granzyme B (in words) (procaspase-6 [5]): resistant

Molecule: COc1cc([C@@H]2c3cc4c(cc3[C@@H](O[C@@H]3O[C@@H]5CO[C@@H](C)O[C@H]5[C@H](O)[C@H]3O)[C@H]3COC(=O)[C@H]23)OCO4)cc(OC)c1O [etoposide]
- induction of apoptosis / cell death in BT549 (in words) (BT549 cells [6]): much slower apoptosis

Molecule: DEVD-FMK
- block of 1541-induced apoptosis (in words) (BT549 cells [7]): completely blocked apoptosis

Molecule: CN[C@@H]1C[C@H]2O[C@@](C)([C@@H]1OC)n1c3ccccc3c3c4c(c5c6ccccc6n2c5c31)C(=O)NC4 [STS, staurosporine]
- induction of apoptosis / cell death in BT549 (in words) (BT549 cells [6]): near complete apoptosis
- mitochondrial cytochrome C release (in words) (BT549 cells [8]): much greater and more rapid mitochondrial cytochrome C release
- apoptosis in DKO MEFs (in words) [9]: completely resistant
- DEVDase activity in BT549 (in words) (BT549 cells [10]): significantly higher
- time of peak DEVDase activity (BT549 cells [10]): 8 h
- apoptosis in wild type MEFs (in words) [11]: susceptible
- apoptosis in caspase-8 deficient Jurkat cells (in words) [12]: somewhat slower
- apoptosis in wild type Jurkat cells (in words) [13]: comparable to 1541

B1: FasL: a specific inducer of the extrinsic pathway (protein, UniProt P48023 130-281, looked up)
Tumor necrosis factor ligand …: QIGHPSPPPEKKELRKVAHLTGKSNSRSMPLEWEDTYGIVLLSGVKYKKGGLVINETGLYFVYSKVYFRGQSCNNLPLSHKVYMRNSKYPQDLVMMEGKMMSYCTTGQMWARSSYLGAVFNLTSADHLYVNVSELSLVNFEESQTFFGLYKL
- apoptosis in caspase-8 deficient Jurkat cells (in words) [12]: not in caspase-8 deficient cells
- apoptosis in wild type Jurkat cells (in words) [13]: active

— paper PMC2886848 (Science (New York, N.Y.), 2009)
